The record followed here is the M2OR odorant receptor database.
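Further: active if original authors judged signal statistically different from baseline.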

The assay concerns T1, A0A6P6H1F7.
T1 sequence (whole entry): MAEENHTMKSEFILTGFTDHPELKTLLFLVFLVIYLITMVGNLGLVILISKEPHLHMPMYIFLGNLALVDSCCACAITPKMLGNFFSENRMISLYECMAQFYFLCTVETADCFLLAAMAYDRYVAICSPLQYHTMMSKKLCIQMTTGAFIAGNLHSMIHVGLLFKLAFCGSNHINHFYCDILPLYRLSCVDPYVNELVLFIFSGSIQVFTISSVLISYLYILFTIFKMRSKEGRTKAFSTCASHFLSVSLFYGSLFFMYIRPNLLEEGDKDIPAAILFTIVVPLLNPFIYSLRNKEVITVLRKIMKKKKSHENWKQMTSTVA
As to conditions: stereoisomer not certain. Put shortly:
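Each receptor–molecule pair is labelled responsive or non-responsive (inactive) according to whether the original authors judged the measured signal statistically different from baseline. The data were taken from the main text and supplementary material of published papers and checked for typos and inconsistencies. Assay methods differed by source, with transient luciferase assays in mammalian cell lines being common.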
With `Cc1cncc(C)n1`, the “odorant receptor agonist call” value was “active”.

Regarding `COc1nccnc1CC(C)C`, the “odorant receptor agonist call” value was “active”.

With `CCc1nccnc1OC`, the “odorant receptor agonist call” value is “active”.

On to `Cc1nccnc1C`, for which the “odorant receptor agonist call” value is “active”.

As to `CCC(C)c1nccnc1OC` (stereo unspecified), the “odorant receptor agonist call” value is “active”.

For the compound `CC(=O)c1nccnc1C`, the “odorant receptor agonist call” value is “active”.

Consider `Cc1cnc(C)cn1`, for which the “odorant receptor agonist call” value is “active”.

Turning to `Cc1cnc(C)c(C)n1`, the “odorant receptor agonist call” value is “active”.

On to `CCc1cnc(C)c(C)n1`, for which the “odorant receptor agonist call” value was “inactive”.

Take `C=Cc1cnccn1`: the “odorant receptor agonist call” value was “active”.

`COc1cnccn1`: the “odorant receptor agonist call” value is “active”.

For `CCc1ncc(C)nc1CC`, the “odorant receptor agonist call” value is “active”.

`COc1nccnc1C(C)C`: the “odorant receptor agonist call” value was “active”.

`CCc1nccnc1CC`: the “odorant receptor agonist call” value was “active”.

With `CC1CCc2nccnc21` (stereo unspecified), the “odorant receptor agonist call” value was “active”.

`CCc1nccnc1C(C)=O`: the “odorant receptor agonist call” value was “active”.

For the compound `COC1=C(C)OC(C)C1=O` (stereo unspecified), the “odorant receptor agonist call” value was “inactive”.

Turning to `Cc1cnccn1`, the “odorant receptor agonist call” value is “active”.

Turning to `CC1=NC(C)C(C)S1` (stereo unspecified), the “odorant receptor agonist call” value was “active”.

For the compound `CCc1nccnc1C`, the “odorant receptor agonist call” value is “active”.

Regarding `CC(=O)c1cnccn1`, the “odorant receptor agonist call” value was “active”.
